Reference: ChEMBL document CHEMBL3112522, “Bicyclic brominated furanones: a new class of quorum sensing modulators that inhibit bacterial biofilm formation” (Bioorg Med Chem, 2014)
Active and inactive are the calls of the source. No cut-off for these calls is given here.

Tests used:
Pseudomonas aeruginosa [1] = experiment: Toxicity in Pseudomonas aeruginosa PAO1 assessed as planktonic growth inhibition at 400 uM after 24 hrs; format: organism-based; settings: in vivo
Pseudomonas aeruginosa [2] = experiment: Antibacterial activity against Pseudomonas aeruginosa PAO1 expressing green fluorescence protein assessed as inhibition of biofilm formation at 400 uM after 24 hrs by confocal laser scanning microscopic analysis; format: functional, organism-based
Procedure, shortened: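 PA01-GFP (pSMC2; grown in LB with 300 µg/mL carbenicillin) formed biofilms on stainless-steel coupons with 400 µM compound, static, 37 °C, 24 h. Coupons rinsed three times in 0.9% saline, then imaged by CLSM.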

Escherichia coli [3] = experiment: Antibacterial activity against Escherichia coli RP437 expressing red fluorescence protein assessed as inhibition of biofilm formation measured as reduction in surface area at 200 uM after 24 hrs by confocal laser scanning microscopic analysis; format: functional, organism-based
Procedure, shortened: (§1)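 E. coli RP437 (pRSH103, red fluorescent; grown in LB with 10 µg/mL tetracycline) formed biofilms on 316 stainless-steel coupons with 200 µM compound or 0.4% DMSO control, static, 37 °C, 24 h. Coupons rinsed three times in 0.9% NaCl, then imaged by CLSM. COMSTAT gave biomass, mean thickness and surface area from z-stacks at four locations, normalized to the BF-free control. Four replicates.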

Escherichia coli [4] = experiment: Antibacterial activity against Escherichia coli RP437 expressing red fluorescence protein assessed as inhibition of biofilm formation measured as reduction in mean thickness of biofilm at 200 uM after 24 hrs by confocal laser scanning microscopic analysis; format: functional, organism-based; procedure, shortened: as §1
Escherichia coli [5] = experiment: Antibacterial activity against Escherichia coli RP437 expressing red fluorescence protein assessed as inhibition of biofilm formation measured as reduction in biomass at 200 uM after 24 hrs by confocal laser scanning microscopic analysis; format: functional, organism-based; procedure, shortened: as §1
SK-N-SH = experiment: Cytotoxicity against human SK-N-SH cells assessed as cell survival at 100 uM incubated for 1 hr followed by compound washout measured up to 48 hrs by CCK-8 assay; format: cell-based
Procedure, shortened: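 SK-N-SH cells seeded at 5×10^4 cells/mL (100 µL) in EMEM with 10% FBS and allowed to adhere 24 h. Exposed 1 h to 100 µM compound or DMSO control, washed twice, then allowed to recover 0, 24 or 48 h. Live cells measured by CCK-8 at A450. Survival = (sample − medium)/(control − medium) × 100.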

[6] = Cytotoxicity against human SK-N-SH cells assessed as cell survival at 400 uM incubated for 1 hr followed by compound washout measured after 48 hrs by CCK-8 assay relative to control; format: cell-based; settings: read-out: Survival
Procedure, shortened: (§2)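 SK-N-SH cells were grown in EMEM with 10% FBS, penicillin/streptomycin and 2.0 mM L-glutamine at 37 °C, 5% CO2. Wells were seeded at 5×10^4 cells/mL and left 24 h to adhere. Cells were exposed for 1 h in fresh medium, with DMSO-matched controls, then washed twice. After 0, 24 or 48 h recovery, CCK-8 A450 was read. Survival = (sample−medium)/(control−medium)×100.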

[7] = Cytotoxicity against human SK-N-SH cells assessed as cell survival at 400 uM incubated for 1 hr followed by compound washout measured after 24 hrs by CCK-8 assay relative to control; format: cell-based; settings: read-out: Survival; procedure, shortened: as §2
[8] = Cytotoxicity against human SK-N-SH cells assessed as cell survival at 400 uM incubated for 1 hr followed by compound washout measured immediately by CCK-8 assay relative to control; format: cell-based; settings: read-out: Survival; procedure, shortened: as §2
Pseudomonas aeruginosa [9] = experiment: Inhibition of quorum sensing system in Pseudomonas aeruginosa PAO-JP2 assessed as reduction of elastase B production at 300 uM after 24 hrs by congo-red staining-based assay relative to control
Procedure, shortened: (§3)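 PAO-JP2 grown in PTSB at 37 °C, subcultured at OD600 0.05 with 5 µM 3-oxo-C12-HSL and 10 µM C4-HSL ± compound, shaken at 250 rpm for 24 h. Filtered supernatant (100 µL) incubated with Elastin-Congo red (4.5 mg in 900 µL Tris-HCl pH 7.2, 1 mM CaCl2) for 24 h at 37 °C, stopped with EDTA. A490 read minus bacteria-free blank, normalized to control. Four replicates.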

[10] = target: T1, HTH-type quorum-sensing regulator RhlR (Pseudomonas aeruginosa (strain ATCC 15692 / PAO1 / 1C / PRS 101 / LMG12228)) (UniProt P54292); experiment: Agonist activity at RhlR in Pseudomonas aeruginosa PAO-JP2 expressing RhlI assessed as effect on GFP production at 50 to 300 uM after 24 hrs by fluorescence assay in presence of 3-oxo-C12-HSL and C4-HSL relative to control
T1 sequence (whole entry): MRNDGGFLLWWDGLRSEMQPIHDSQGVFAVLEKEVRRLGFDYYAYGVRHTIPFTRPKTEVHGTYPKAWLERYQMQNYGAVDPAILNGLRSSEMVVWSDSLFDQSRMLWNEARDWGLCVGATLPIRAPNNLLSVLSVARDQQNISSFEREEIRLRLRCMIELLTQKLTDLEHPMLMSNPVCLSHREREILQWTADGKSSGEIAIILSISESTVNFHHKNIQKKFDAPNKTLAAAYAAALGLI
Procedure, shortened: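 PAO-JP2 (prhlI-LVAgfp) grown in M9 with 300 µg/mL carbenicillin to OD600 0.1, dosed with 1 µM 3-oxo-C12-HSL and 10 µM C4-HSL ± compound, shaken at 250 rpm and 37 °C for 24 h. GFP read at ex 500/em 540 nm, M9 background subtracted, divided by OD600 and normalized to the BF-free control. Four replicates.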

[11] = target: T1, HTH-type quorum-sensing regulator RhlR (Pseudomonas aeruginosa (strain ATCC 15692 / PAO1 / 1C / PRS 101 / LMG12228)); experiment: Agonist activity at RhlR in Pseudomonas aeruginosa PAO1 expressing RhlI assessed as effect on GFP production at 50 to 300 uM after 24 hrs by fluorescence assay relative to control
Procedure, shortened: (§4)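 PAO1 (prhlI-LVAgfp) grown in M9 with 300 µg/mL carbenicillin to OD600 0.1, exposed to compound at 50, 150 or 300 µM for 24 h at 37 °C with shaking at 250 rpm. Fluorescence read at ex 500/em 540 nm, M9 background subtracted, divided by OD600 and normalized to the BF-free control. Four replicates.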

[12] = target: T2, Transcriptional activator protein LasR (Pseudomonas aeruginosa (strain ATCC 15692 / PAO1 / 1C / PRS 101 / LMG12228)) (UniProt P25084); experiment: Antagonist activity at LasR in Pseudomonas aeruginosa PAO-JP2 expressing LasI assessed as inhibition of GFP production at 50 to 300 uM after 24 hrs by fluorescence assay in presence of 3-oxo-C12-HSL
T2 sequence (whole entry): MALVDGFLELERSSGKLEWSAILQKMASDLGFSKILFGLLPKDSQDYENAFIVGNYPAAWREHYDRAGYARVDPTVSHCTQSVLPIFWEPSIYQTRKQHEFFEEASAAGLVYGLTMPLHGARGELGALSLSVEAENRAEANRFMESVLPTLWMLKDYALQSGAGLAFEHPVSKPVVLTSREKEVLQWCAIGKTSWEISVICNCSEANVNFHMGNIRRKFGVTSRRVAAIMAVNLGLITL
Procedure, shortened: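 PAO-JP2 (plasI-LVAgfp) grown in M9 with 300 µg/mL carbenicillin to OD600 0.1, given 1 µM 3-oxo-C12-HSL ± compound at varied concentrations, incubated 24 h at 37 °C with shaking at 250 rpm. GFP read at ex 500/em 540 nm, M9 background subtracted, divided by OD600 and normalized to the BF-free control. Four replicates.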

[13] = target: T2, Transcriptional activator protein LasR (Pseudomonas aeruginosa (strain ATCC 15692 / PAO1 / 1C / PRS 101 / LMG12228)); experiment: Antagonist activity at LasR in Pseudomonas aeruginosa PAO1 expressing LasI assessed as inhibition of GFP production at 300 uM after 24 hrs by fluorescence assay relative to control
[14] = target: T2, Transcriptional activator protein LasR (Pseudomonas aeruginosa (strain ATCC 15692 / PAO1 / 1C / PRS 101 / LMG12228)); experiment: Antagonist activity at LasR in Pseudomonas aeruginosa PAO1 expressing LasI assessed as inhibition of GFP production at 50 to 150 uM after 24 hrs by fluorescence assay
Escherichia coli [15] = experiment: Toxicity in Escherichia coli RP437 assessed as planktonic growth inhibition at 200 uM after 24 hrs; format: organism-based; settings: in vivo
Procedure, shortened: (§5)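 E. coli RP437 in LB at 37 °C, started at OD600 0.05 in 96-well plates with 200 µM compound (DMSO stock), shaken at 250 rpm. OD600 read at 0, 2, 4, 6, 8, 10, 12 and 24 h, normalized to the BF-free control. Six replicates.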

Pseudomonas aeruginosa [16] = experiment: Antibacterial activity against Pseudomonas aeruginosa PAO1 assessed as inhibition of biofilm formation incubated for 24 hrs followed by compound-washout measured after 30 mins by crystal-violet staining-based colorimetric assay; format: functional, organism-based
Procedure, shortened: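 P. aeruginosa subcultured at OD600 0.1 in LB with compound (DMSO stock) in 96-well polystyrene plates, stationary, 37 °C, 24 h. Wells washed and dried 30 min, stained with 0.1% crystal violet for 30 min, washed, dye solubilized in 95% EtOH, A540 read. Values are (sample − medium)/(DMSO control − medium) × 100. Four replicates.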

Escherichia coli [17] = experiment: Antibacterial activity against Escherichia coli RP437 expressing red fluorescence protein assessed as inhibition of biofilm formation at 200 uM after 24 hrs by confocal laser scanning microscopic analysis; format: functional, organism-based; procedure, shortened: as §1
Pseudomonas aeruginosa [18] = experiment: Antibacterial activity against Pseudomonas aeruginosa PAO1 expressing green fluorescence protein assessed as inhibition of biofilm formation measured as reduction in surface area at 400 uM after 24 hrs by confocal laser scanning microscopic analysis relative to control; format: functional, organism-based
Pseudomonas aeruginosa [19] = experiment: Antibacterial activity against Pseudomonas aeruginosa PAO1 expressing green fluorescence protein assessed as inhibition of biofilm formation measured as reduction in biomass at 400 uM after 24 hrs by confocal laser scanning microscopic analysis relative to control; format: functional; settings: PAO1, 24 h
[20] = target: T2, Transcriptional activator protein LasR (Pseudomonas aeruginosa (strain ATCC 15692 / PAO1 / 1C / PRS 101 / LMG12228)); experiment: Antagonist activity at LasR in Pseudomonas aeruginosa PAO1 expressing LasI assessed as inhibition of GFP production at 50 to 300 uM after 24 hrs by fluorescence assay relative to control
Escherichia coli [21] = experiment: Toxicity in Escherichia coli RP437 assessed as planktonic growth inhibition at 200 uM up to 8 hrs; format: organism-based; settings: in vivo; procedure, shortened: as §5
[22] = target: T1, HTH-type quorum-sensing regulator RhlR (Pseudomonas aeruginosa (strain ATCC 15692 / PAO1 / 1C / PRS 101 / LMG12228)); experiment: Agonist activity at RhlR in Pseudomonas aeruginosa PAO1 expressing RhlI assessed as stimulation of GFP production at 300 uM after 24 hrs by fluorescence assay relative to control; procedure, shortened: as §4
[23] = target: T1, HTH-type quorum-sensing regulator RhlR (Pseudomonas aeruginosa (strain ATCC 15692 / PAO1 / 1C / PRS 101 / LMG12228)); experiment: Agonist activity at RhlR in Pseudomonas aeruginosa PAO1 expressing RhlI assessed as stimulation of GFP production at 150 uM after 24 hrs by fluorescence assay relative to control; procedure, shortened: as §4
Pseudomonas aeruginosa [24] = experiment: Antibacterial activity against Pseudomonas aeruginosa PAO1 expressing green fluorescence protein assessed as inhibition of biofilm formation measured as reduction in mean thickness of biofilm at 400 uM after 24 hrs by confocal laser scanning microscopic analysis relative to control; format: functional
Pseudomonas aeruginosa [25] = experiment: Inhibition of quorum sensing system in Pseudomonas aeruginosa PAO-JP2 assessed as reduction of elastase B production after 24 hrs by congo-red staining-based assay; procedure, shortened: as §3

| SMILES | Activity (Pseudomonas aeruginosa [1]) | inhibition (Pseudomonas aeruginosa [2]) | inhibition (Escherichia coli [3]) | inhibition (Escherichia coli [4]) | inhibition (Escherichia coli [5]) | Activity (SK-N-SH) | viability at 1 h, 400 µM [6] | viability at 1 h, 400 µM [7] | viability at 1 h, 400 µM [8] | inhibition (Pseudomonas aeruginosa [9]) | Activity [10] | Activity [11] | inhibition [12] | inhibition [13] | inhibition [14] | Activity (Escherichia coli [15]) | IC50 (Pseudomonas aeruginosa [16]) | inhibition (Escherichia coli [17]) | inhibition (Pseudomonas aeruginosa [18]) | inhibition at 400 µM (Pseudomonas aeruginosa [19]) | further results |
| --- | --- | --- | --- | --- | --- | --- | --- | --- | --- | --- | --- | --- | --- | --- | --- | --- | --- | --- | --- | --- | --- |
| O=C1C=C(Br)/C(=C/Br)O1 | Toxic | Active |  |  |  |  |  |  |  |  |  |  |  |  |  |  |  |  |  |  |  |
| O=C1C=C2CCCCC(Br)=C2O1 | Non-toxic | Active | Active | Active | Active | Non-toxic | 13% | 7% | 44% | 80% | inactive | inactive | Active | 69% | Active | Non-toxic | 140 µM | Active | Active | 50% |  |
| CC1=C(Br)/C(=C\Br)OC1=O |  |  | Active | Active | Active | Toxic | < 2% | < 2% | 29% |  |  | inactive | Active |  |  |  |  | Active |  |  | inhibition [20]: 46%; Activity (Escherichia coli [21]): Toxic |
| O=C1C=C2CCC(Br)=C2O1 | Non-toxic | Active | Active | Active | Active | Non-toxic | 6% | 21% | 76% | 80% | Active |  | Active |  |  | Non-toxic | > 400 µM | Active | Active | 53% | Activity [22]: 165%; Activity [23]: 82.6%; inhibition [20]: Active; inhibition (Pseudomonas aeruginosa [24]): inactive |
| O=C1C=C2CCCC(Br)=C2O1 | Non-toxic | Active | Active | Active | Active | Non-toxic | 50% | 50% | 76% | 80% | inactive | inactive | Active | 78% | Active | Non-toxic | 146 µM | Active | Active | 71% | inhibition (Pseudomonas aeruginosa [25]): Dose-dependent effect; inhibition at 400 µM (Pseudomonas aeruginosa [24]; PAO1, 24 h): 60% |
